From ChEMBL document CHEMBL4041479, “Piperlongumine (piplartine) and analogues: Antiproliferative microtubule-destabilising agents” (Eur J Med Chem, 2017)
Activity calls are given as the source filed them. The calls are words filed in the database; no cut-off is given here.

Assays:
MCF7 [1] = test: Induction of reactive oxygen species generation in human MCF7 cells assessed as decrease in cell viability at 10 uM in presence of N-acetyl cysteine after 48 hrs by alamarBlue assay; assay type: functional, cell-based
How it was run: (§1)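 MCF-7 cells were seeded at 2.5×10^4 cells/mL and left to adhere. They were pre-treated 1 h with N-acetyl cysteine (1 mM) or Trolox (100 μM), then exposed to test agents for 48 h. Viability was measured by alamarBlue fluorescence as % of ethanol vehicle control. Mean of three independent experiments.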

Homo sapiens [2] = species: Homo sapiens; test: Induction of tubulin depolymerization in human Jurkat cells at 1 uM after 4 hrs by Western blot method; assay type: cell-based
How it was run: (§2)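 MCF-7 (1×10^6/well) or Jurkat cells were treated for 4 h with 1–20 μM or 0.1% ethanol. Cells were lysed in microtubule-preserving buffer (0.1 M PIPES pH 6.9, 2 M glycerol, 5 mM MgCl2, 2 mM EGTA, 0.5% Triton X-100, 4 μM paclitaxel) and centrifuged at 20,000g for 45 min. Soluble (supernatant) and polymer (pellet) fractions, 30 μg protein each, were immunoblotted for α-tubulin with a GAPDH loading control. Three experiments.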

Homo sapiens [3] = species: Homo sapiens; test: Induction of tubulin depolymerization in human MCF7 cells at 1 uM after 4 hrs by Western blot method; assay type: cell-based; how it was run: as §2
MCF7 [4] = test: Cell cycle arrest in human MCF7 cells assessed as G0/G1 phase accumulation at 20 uM after 24 hrs by propidium iodide staining based flow cytometry; assay type: functional
How it was run: (§3)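 MCF-7 cells were seeded at 1×10^5 cells/mL and treated after 24 h with 5, 10 or 20 μM or 0.1% ethanol for 24 or 48 h. Cells were pooled, fixed in ice-cold 70% ethanol at −20 °C for 24 h, then stained with RNase A and propidium iodide for 30 min at 37 °C in the dark. Flow cytometry used FL-2, ≥10,000 gated cells, and sub-G1/G0G1/G2/M were scored by DNA content. Mean ± SEM of three; one-way ANOVA with Dunnett's test.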

MCF7 [5] = test: Cell cycle arrest in human MCF7 cells assessed as G0/G1 phase accumulation at 10 uM after 24 hrs by propidium iodide staining based flow cytometry; assay type: functional; how it was run: as §3
MCF-10A [6] = test: Cytotoxicity in human MCF10A cells at 10 uM after 24 to 48 hrs by alamarBlue assay; assay type: cell-based
How it was run: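 MCF-10a cells were grown in DMEM/F12 with 5% horse serum, EGF, hydrocortisone, cholera toxin and insulin. They were treated at 1, 5, 10 or 20 μM for 48 h. Read-out was alamarBlue fluorescence, blank-subtracted and expressed as % of ethanol vehicle control. Mean of three independent experiments; unpaired two-tailed t-test.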

Homo sapiens [7] = species: Homo sapiens; test: Binding affinity to colchicine-binding site of beta tubulin in human HT-29 cells assessed as inhibition of formation of protein-N,N'-Ethylene-bis(iodoacetamide) adduct at 40 uM after 2 hrs by Western blot method; assay type: cell-based
How it was run: (§4)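 MCF-7 or HT-29 cells were exposed to test agent or ethanol vehicle (0.1% v/v) for 2 h, with MCF-7 seeded at 1×10^6 cells/well overnight beforehand. Selected samples then received N,N'-ethylene-bis(iodoacetamide) for a further 1.5 h. Cells were washed in cold PBS, lysed in Laemmli buffer and run on SDS-PAGE. Three independent experiments.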

MCF7 [8] = test: Cell cycle arrest in human MCF7 cells assessed as G2/M phase accumulation at 5 uM after 24 hrs by propidium iodide staining based flow cytometry; assay type: functional; how it was run: as §3
MCF7 [9] = test: Cell cycle arrest in human MCF7 cells assessed as G2/M phase accumulation at 5 uM after 48 hrs by propidium iodide staining based flow cytometry; assay type: functional; how it was run: as §3
MCF7 [10] = test: Cell cycle arrest in human MCF7 cells assessed as G0/G1 phase accumulation at 20 uM after 48 hrs by propidium iodide staining based flow cytometry; assay type: functional; how it was run: as §3
Homo sapiens [11] = species: Homo sapiens; test: Induction of microtubule depolymerization in human MCF7 cells at 10 uM after 16 hrs by immunofluorescence analysis; assay type: cell-based
How it was run: (§5)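 MCF-7 cells were seeded at 1×10^5 cells/mL on chamber slides and treated for 16 h (vehicle 1% ethanol). Cells were fixed 20 min in 4% paraformaldehyde, permeabilised in 0.5% Triton X-100 and blocked in 5% BSA/PBST. Staining used anti-α-tubulin–FITC (DM1A) for 2 h at rt, then Alexa Fluor 488 for 1 h, with DAPI counterstain. Imaging was by confocal microscopy; three independent experiments.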

MCF7 [12] = test: Induction of reactive oxygen species generation in human MCF7 cells assessed as decrease in cell viability at 1 to 20 uM in presence of N-acetyl cysteine after 48 hrs by alamarBlue assay; assay type: functional, cell-based; how it was run: as §1
MCF7 [13] = test: Cell cycle arrest in human MCF7 cells assessed as G2/M phase accumulation at 20 uM after 48 hrs by propidium iodide staining based flow cytometry
MCF7 [14] = test: Induction of apoptosis in human MCF7 cells assessed as downregulation of Bcl2 expression at 10 uM after 48 hrs by Western blot method; assay type: functional, cell-based
How it was run: (§6)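 MCF-7 cells were seeded at 5×10^5 cells/flask and exposed to 10 μM, vehicle (0.1% ethanol) or no treatment for 48 or 72 h. Cells were lysed in RIPA buffer with protease/phosphatase inhibitors, and equal protein (by BCA) was run on 12% SDS-PAGE. Blots were probed overnight at 4 °C for Bcl-2 (1:500) or Mcl-1 (1:1000), with GAPDH as loading control and ECL detection. Three independent experiments.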

Homo sapiens [15] = species: Homo sapiens; test: Induction of tubulin depolymerization in human MCF7 cells at 5 to 20 uM after 4 hrs by Western blot method; assay type: cell-based; how it was run: as §2
MCF7 [16] = test: Cell cycle arrest in human MCF7 cells assessed as G2/M phase accumulation at 10 uM after 48 hrs by propidium iodide staining based flow cytometry; assay type: functional; how it was run: as §3
MCF7 [17] = test: Cell cycle arrest in human MCF7 cells assessed as sub G0/G1 phase accumulation at 20 uM after 48 hrs by propidium iodide staining based flow cytometry; assay type: functional; how it was run: as §3
MCF7 [18] = test: Induction of reactive oxygen species generation in human MCF7 cells assessed as decrease in cell viability at 1 to 20 uM in presence of trolox after 48 hrs by alamarBlue assay; assay type: functional, cell-based; how it was run: as §1
MCF7 [19] = test: Cell cycle arrest in human MCF7 cells assessed as sub G0/G1 phase accumulation at 10 uM after 48 hrs by propidium iodide staining based flow cytometry; assay type: functional; how it was run: as §3
Homo sapiens [20] = species: Homo sapiens; test: Binding affinity to colchicine-binding site of beta tubulin in human MCF7 cells assessed as inhibition of formation of protein-N,N'-Ethylene-bis(iodoacetamide) adduct at 40 uM after 2 hrs by Western blot method; assay type: cell-based; how it was run: as §4
MCF7 [21] = test: Cytotoxicity against human MCF7 cells after 24 hrs by MTT assay; assay type: functional, cell-based; details: MCF7, 24 h
Bos taurus = species: Bos taurus; test: Induction of bovine tubulin depolymerization at 25 uM measured every 30 secs for 60 mins by spectrophotometry
How it was run: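 Purified tubulin plus GTP was incubated at 37 °C with test agent or 1% ethanol vehicle. Assembly was followed as absorbance (light scattering) at 340 nm every 30 s for 60 min. Mean of three experiments run in duplicate.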

MCF7 [22] = test: Antiproliferative activity in human MCF7 cells assessed as cell viability after 48 hrs by alamarBlue assay; assay type: functional, cell-based; details: MCF7, 48 h
How it was run: (§7)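 Cells were seeded at 2.5×10^4 cells/mL and treated after 24 h with vehicle (0.1% v/v ethanol) or a dose range (0.1–20 μM) for 48 h at 37 °C in 5% CO2. Media-only blanks were subtracted, and viability is given as % of vehicle. Sextuplicate wells, three independent experiments.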

MCF7 [23] = test: Induction of apoptosis in human MCF7 cells assessed as downregulation of Mcl-1 expression at 10 uM after 72 hrs by Western blot method; assay type: functional, cell-based; how it was run: as §6
MCF7 [24] = test: Cell cycle arrest in human MCF7 cells assessed as G2/M phase accumulation at 10 uM after 24 hrs by propidium iodide staining based flow cytometry; assay type: functional; how it was run: as §3
MCF7 [25] = test: Cell cycle arrest in human MCF7 cells assessed as G0/G1 phase accumulation at 10 uM after 48 hrs by propidium iodide staining based flow cytometry; assay type: functional; how it was run: as §3
Homo sapiens [26] = species: Homo sapiens; test: Effect on tubulin polymerization in human MCF7 cells at 1; assay type: cell-based; how it was run: as §2
Homo sapiens [27] = species: Homo sapiens; test: Effect on tubulin polymerization in human Jurkat cells at 1; assay type: cell-based; how it was run: as §2
MCF7 [28] = test: Cell cycle arrest in human MCF7 cells assessed as G2/M phase accumulation at 20 uM after 24 hrs by propidium iodide staining based flow cytometry
Homo sapiens [29] = species: Homo sapiens; test: Disruption of microtubule network in human MCF7 cells at 20 uM after 16 hrs by immunofluorescence analysis; assay type: cell-based; how it was run: as §5
Jurkat [30] = test: Antiproliferative activity in human Jurkat cells assessed as cell viability after 48 hrs by alamarBlue assay; assay type: functional, cell-based
How it was run: as §7, with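 “CO2. AlamarBlue was added 5 h before the end and read as fluorescence (ex 544/em 590 nm).” for “CO2.”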

Jurkat [31] = test: Cytotoxicity against human Jurkat cells after 24 hrs by MTT assay; assay type: functional, cell-based
Homo sapiens [32] = species: Homo sapiens; test: Induction of tubulin depolymerization in human Jurkat cells at 5 to 20 uM after 4 hrs by Western blot method; assay type: cell-based; how it was run: as §2
MCF7 [33] = test: Induction of reactive oxygen species generation in human MCF7 cells assessed as decrease in cell viability at 1 to 10 uM in presence of N-acetyl cysteine after 48 hrs by alamarBlue assay; assay type: functional, cell-based
How it was run: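 MCF-7 cells seeded at 2.5×10^4 cells/mL, left overnight to adhere. After 23 h, pre-treated 1 hr with NAC (1 mM; 100 mM stock in sterile water), then compound for 48 h at 37 °C in 5% CO₂. alamarBlue added 5 h before endpoint, fluorescence ex 544/em 590 nm, blank subtracted. Viability as % of ethanol vehicle control, mean of three independent experiments.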

MCF7 [34] = test: Induction of reactive oxygen species generation in human MCF7 cells assessed as decrease in cell viability at 5 to 20 uM in presence of trolox after 48 hrs by alamarBlue assay; assay type: functional, cell-based; how it was run: as §1
MCF-10A [35] = test: Cytotoxicity in human MCF10A cells at 5 uM at 24 hrs by alamarBlue assay; assay type: cell-based
MCF7 [36] = test: Induction of reactive oxygen species generation in human MCF7 cells assessed as decrease in cell viability at 5 to 20 uM in presence of N-acetyl cysteine after 48 hrs by alamarBlue assay; assay type: functional, cell-based; how it was run: as §1
MCF-10A [37] = test: Cytotoxicity in human MCF10A cells at 1 uM after 24 to 48 hrs by alamarBlue assay; assay type: cell-based
MCF-10A [38] = test: Cytotoxicity in human MCF10A cells at 5 uM at 48 hrs by alamarBlue assay; assay type: cell-based

COc1ccc(OC)c(C(=O)/C(C)=C/c2ccc(N(C)C)cc2)c1
Activity (MCF7 [1]): inactive

COC(=O)Nc1nc2cc(C(=O)c3cccs3)ccc2[nH]1
Activity (Homo sapiens [2]): Active
Activity (Homo sapiens [3]): Active

COc1cc(/C=C/C(=O)N2CCC=CC2=O)cc(OC)c1OC [PIPLARTINE]
Activity (MCF7 [4]): 15%
Activity (MCF7 [5]): 16%
Activity (MCF-10A [6]): 90%
inhibition (Homo sapiens [7]): inactive
Activity (MCF7 [8]): 13%
Activity (MCF7 [9]): 6%
Activity (MCF7 [10]): 19%
Activity (Homo sapiens [11]): Active
Activity (MCF7 [12]): inactive
Activity (MCF7 [13]): 10%
Activity (MCF7 [14]): Active
Activity (Homo sapiens [15]): Active
Activity (MCF7 [16]): 15%
Activity (MCF7 [17]): 4.9%
Activity (MCF7 [18]): Active
Activity (MCF7 [19]): 4.3%
inhibition (Homo sapiens [20]): inactive
IC50 (MCF7 [21]): 8 µM
Activity (Bos taurus): Active
IC50 (MCF7 [22]): 1.2 µM
Activity (MCF7 [23]): Active
Activity (MCF7 [24]): 16%
Activity (MCF7 [25]): 21%
Activity (Homo sapiens [26]): inactive
Activity (Homo sapiens [27]): inactive
Activity (MCF7 [28]): 12%
Activity (Homo sapiens [29]): Active
IC50 (Jurkat [30]): 1.4 µM
IC50 (Jurkat [31]): 5 µM
Activity (Homo sapiens [32]): Active

COc1cc2c(c(OC)c1OC)-c1ccc(OC)c(=O)cc1[C@@H](NC(C)=O)CC2
Activity (MCF7 [33]): inactive

COc1cc(OC)c(OC)cc1/C=C/C(=O)N1CCC=CC1=O
Activity (MCF7 [34]): inactive
Activity (MCF-10A [35]): > 90%
IC50 (MCF7 [22]): 3.4 µM
Activity (MCF7 [36]): inactive
Activity (MCF-10A [37]): Non-Toxic
Activity (MCF-10A [38]): > 80%

COc1cc(/C=C/C(=O)c2ccccc2)cc(OC)c1OC
Activity (MCF7 [1]): inactive
